The source made the active and inactive calls. The calls are words filed in the database; no cut-off is given here.
Legend:
[1] = Cytotoxicity against African green monkey Vero cells assessed as decrease in cell viability after 72 hrs by neutral red dye uptake assay; assay type: cell-based; conditions: chlorocebus sabaeus
Outline: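 Vero cells were exposed to a range of compound concentrations for 72 h. Viability was read by Neutral Red dye uptake, six replicates.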

dengue virus type 2 [2] = experiment: Antiviral activity against Dengue virus 2 prototype 16681 infected in African green monkey Vero cells assessed as inhibition of viral RNA replication at 100 uM after 72 hrs in presence of 100 uM of HINT1 inhibitor […] by qPCR method; assay type: functional, organism-based
Outline: (§1)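 Vero cells infected with DENV-2 (moi = 0.2), then treated with 100 μM compound, alone or together with 100 μM TrpGc (HINT1 inhibitor). After 72 h, supernatant RNA was extracted and viral progeny quantified by DENV-2-specific qPCR. Replication is expressed as percentage of the untreated infected control. Mean of four independent experiments.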

dengue virus type 2 [3] = experiment: Antiviral activity against Dengue virus 2 prototype 16681 infected in African green monkey Vero cells assessed as inhibition of viral RNA replication at 100 uM after 72 hrs by qPCR method; assay type: functional, organism-based; outline: as §1
dengue virus type 2 [4] = experiment: Antiviral activity against Dengue virus 2 prototype 16681 infected in Vero cells assessed as inhibition of virus induced cytopathic effect by plaque assay; conditions: prototype 16681, Vero
dengue virus type 2 [5] = experiment: Antiviral activity against Dengue virus 2 New Guinea assessed as inhibition of virus induced cytopathic effect by neutral red dye uptake assay; assay type: functional, organism-based
[6] = Drug metabolism assessed as half life for ((2R,3R,4R,5R)-5-(2-amino-6-oxo-1,6-dihydro-9H-purin-9-yl)-3,4-dihydroxy-4-methyltetrahydrofuran-2-yl)methyl hydrogen (2-(1H-indol-3-yl)ethyl)phosphoramidate formation in HEPES buffer at pH 7.4 by RP-HPLC analysis; assay type: physicochemical
Outline: (§2)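 Diester prodrug incubated at 37 °C in 20 mM HEPES buffer, pH 7.4 or pH 2.0. Removal of the 2-(methylthio)ethyl group, giving the monoester phosphoramidate, was followed over time by reversed-phase HPLC. The half-life was derived from the conversion time course.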

[7] = Drug metabolism assessed as half life for ((2R,3R,4R,5R)-5-(2-amino-6-oxo-1,6-dihydro-9H-purin-9-yl)-3,4-dihydroxy-4-methyltetrahydrofuran-2-yl)methyl hydrogen (2-(1H-indol-3-yl)ethyl)phosphoramidate formation in HEPES buffer at pH 2 by RP-HPLC analysis; assay type: physicochemical; outline: as §2

Row | IC50 (dengue virus type 2 [4]) | t1/2 [6] | t1/2 [7] | Compound | CC50 at 72 h [1] | inhibition (dengue virus type 2 [2]) | inhibition (dengue virus type 2 [3]) | EC50 (dengue virus type 2 [5])
1 | 6.84 µM |  |  | C[C@@]1(O)[C@H](O)[C@@H](COP(=O)(O)NCCc2c[nH]c3ccccc23)O[C@H]1n1cnc2c(=O)[nH]c(N)nc21 | > 200 µM | inactive | Active | 
2 | 8.14 µM |  |  | C[C@@]1(O)[C@H](O)[C@@H](CO)O[C@H]1n1cnc2c(=O)[nH]c(N)nc21 [2'-B-METHYL-GUANOSINE] | > 200 µM |  |  | 13.6 µM
3 | 1.59 µM | 4.5 h | 3.78 h | CSCCOP(=O)(NCCc1c[nH]c2ccccc12)OC[C@H]1O[C@@H](n2cnc3c(=O)[nH]c(N)nc32)[C@](C)(O)[C@@H]1O (some centres undefined) | > 200 µM | inactive | Active | 
4 |  |  |  | C[C@@]1(O)[C@H](O)[C@@H](CO)O[C@H]1n1cnc2c(N)ncnc21 |  |  |  | 4 µM
